# Key:
# [1] = test system: Plasmodium falciparum; test: In vitro inhibitory activity against Plasmodium falciparum; type: functional, organism-based
# Procedure, shortened: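 Nigerian strain kept in human erythrocytes, 7% hematocrit, RPMI 1640 + 25 mM Hepes pH 7.4 + 10% AB+ serum, 37 °C, candle jar. Drugs from DMSO stocks (final solvent ≤0.25%), 1–2% hematocrit, 0.3–0.8% parasitemia, 48 h, then [3H]hypoxanthine 12–18 h. Filter-bound counts as % of drug-free control; IC50 from log dose plot, ≥2 experiments in triplicate.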
# [2] = test system: Bacillus cereus; test: Minimum Inhibitory concentration against Bacillus cereus ATCC 14579; type: functional
# Procedure, shortened: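 Broth dilution in Mueller-Hinton broth pH 7.4, 24 h incubation at 27 °C. Ionophores diluted in DMSO across 18 tubes, 100 ug/mL down to 1.56 ng/mL.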
IC50 [1] [mg/L],MIC [2] [mg/L],SMILES
0.00125,0.05,C[C@@H]1C[C@H](C)[C@@H](C)O[C@@]1(O)COC(=O)Nc1ccc(Cl)cc1
0.00125,0.78,Cc1ccc(S(=O)(=O)OC[C@]2(O)O[C@H](C)[C@@H](C)C[C@H]2C)cc1
0.0027,0.02,C[C@@H]1C[C@H](C)[C@@H](C)O[C@@]1(O)COC(=O)c1cccs1
0.00165,1.56,C[C@@H]1C[C@H](C)[C@@H](C)O[C@@]1(O)CO

# More lines, now with the values behind:
SMILES,IC50 [1] [mg/L],MIC [2] [mg/L]
C[C@@H]1C[C@H](C)[C@@H](C)OC1O (stereo partly specified),0.0119,0.39
C[C@@H]1C[C@H](C)[C@@H](C)O[C@@]12COC(c1ccccc1)O2 (stereo partly specified),0.75,6.25
C[C@@H]1C[C@H](C)[C@@H](C)O[C@@]12COC(=O)O2,0.00075,1.56
C[C@H](C[C@H](C)[C@@H](C)O)[C@H](O)CO,5.25,> 50
